Columns and labels:
[1] = molecular target: Galectin-3 (Homo sapiens, UniProt P17931); assay: Binding affinity to human galectin 3 at 20 degC by competitive fluorescence polarization assay
Procedure, shortened: (§1)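 Human galectin (galectin-3, or the N-terminal domain of galectin-8 or -9) run in a competitive fluorescence polarization assay at 20 °C. Kd values were derived from inhibition of the fluorescent probe binding.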

[2] = molecular target: Galectin-9 (Homo sapiens, UniProt O00182); assay: Binding affinity to human galectin 9 N-terminal domain at 20 degC by competitive fluorescence polarization assay; procedure, shortened: as §1
[3] = molecular target: T1, Galectin-8 (Homo sapiens, UniProt O00214); assay: Binding affinity to human galectin 8 N-terminal domain at 20 degC by competitive fluorescence polarization assay; procedure, shortened: as §1
T1 sequence (O00214 whole entry): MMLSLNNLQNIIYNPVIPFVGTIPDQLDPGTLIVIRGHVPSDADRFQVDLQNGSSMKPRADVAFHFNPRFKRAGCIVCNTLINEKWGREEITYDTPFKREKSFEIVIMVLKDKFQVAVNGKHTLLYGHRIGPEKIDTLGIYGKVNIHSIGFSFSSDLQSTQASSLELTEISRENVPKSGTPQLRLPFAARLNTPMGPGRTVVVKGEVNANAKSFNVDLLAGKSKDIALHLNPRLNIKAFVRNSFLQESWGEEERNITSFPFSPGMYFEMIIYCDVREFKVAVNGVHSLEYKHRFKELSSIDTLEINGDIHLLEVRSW

[4] = molecular target: Galectin-7 (Homo sapiens, UniProt P47929); assay: Binding affinity to human galectin 7 at 4 degC by competitive fluorescence polarization assay
Procedure, shortened: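 Human galectin-7 was tested in a competitive fluorescence polarization assay at 4 °C because assay sensitivity is lower. Kd values were derived from inhibition of the fluorescent probe binding.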

Chain of Galectin-3 (P17931 whole entry, the tested form may be a part): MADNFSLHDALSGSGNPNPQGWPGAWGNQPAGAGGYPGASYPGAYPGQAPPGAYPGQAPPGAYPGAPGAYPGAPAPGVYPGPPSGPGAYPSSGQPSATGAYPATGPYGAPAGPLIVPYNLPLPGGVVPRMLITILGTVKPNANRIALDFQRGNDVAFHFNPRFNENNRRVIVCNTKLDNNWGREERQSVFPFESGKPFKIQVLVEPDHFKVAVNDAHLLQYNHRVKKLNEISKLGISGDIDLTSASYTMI
Chain of Galectin-9 (O00182 whole entry, the tested form may be a part): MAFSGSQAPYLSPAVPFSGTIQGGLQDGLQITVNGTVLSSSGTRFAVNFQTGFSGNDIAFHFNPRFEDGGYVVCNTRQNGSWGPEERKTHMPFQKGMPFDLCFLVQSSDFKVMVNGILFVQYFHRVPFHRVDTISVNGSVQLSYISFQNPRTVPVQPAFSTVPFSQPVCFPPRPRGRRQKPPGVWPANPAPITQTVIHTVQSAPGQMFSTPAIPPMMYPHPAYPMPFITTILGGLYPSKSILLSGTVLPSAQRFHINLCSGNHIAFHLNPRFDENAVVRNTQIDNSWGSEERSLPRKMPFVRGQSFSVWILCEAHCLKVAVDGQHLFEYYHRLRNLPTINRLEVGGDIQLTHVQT
Chain of Galectin-7 (P47929 whole entry): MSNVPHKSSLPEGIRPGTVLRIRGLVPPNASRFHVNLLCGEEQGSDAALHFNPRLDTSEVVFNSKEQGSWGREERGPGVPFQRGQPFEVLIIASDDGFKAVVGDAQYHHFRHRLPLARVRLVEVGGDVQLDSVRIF

SMILES	Kd [1] [µM]	Kd [2] [µM]	Kd [3] [µM]	Kd [4] [µM]
CS[C@@H]1O[C@H](CO)[C@H](O)[C@H](n2cc(-c3cccc4ccccc34)nn2)[C@H]1O	120	690	> 5000	810
CS[C@@H]1O[C@H](CO)[C@H](O)[C@H](n2cc(C3(O)CCCCC3)nn2)[C@H]1O	1600	1000	> 5000	> 5000
CS[C@@H]1O[C@H](CO)[C@H](O)[C@H](n2nnc(C(N)=O)c2N)[C@H]1O	> 2000	> 5000	> 5000	2700
CS[C@@H]1O[C@H](CO)[C@H](O)[C@H](n2cc(-c3ccccc3F)nn2)[C@H]1O	200	1700	> 5000	> 2000
CS[C@@H]1O[C@H](CO)[C@H](O)[C@H](n2cc(C(=O)NCCCO)nn2)[C@H]1O	360	1900	> 5000	1500
CS[C@@H]1O[C@H](CO)[C@H](O)[C@H](n2cc(CO)nn2)[C@H]1O	> 5000	> 5000	> 5000	2500
COCCNC(=O)c1cn([C@H]2[C@@H](O)[C@@H](CO)O[C@@H](S[C@@H]3O[C@H](CO)[C@H](O)[C@H](n4cc(C(=O)NCCOC)nn4)[C@H]3O)[C@@H]2O)nn1	0.25	2.3	90	4.7
COc1ccc(-c2cn([C@H]3[C@@H](O)[C@@H](CO)O[C@@H](SC)[C@@H]3O)nn2)cc1	260	> 5000	–	2000
CCCc1cn([C@H]2[C@@H](O)[C@@H](CO)O[C@@H](SC)[C@@H]2O)nn1	> 5000	> 5000	> 5000	2200
CNC(=O)c1cn([C@H]2[C@@H](O)[C@@H](CO)O[C@@H](O[C@H]3[C@H](O)[C@@H](NC(C)=O)[C@H](OC)O[C@@H]3CO)[C@@H]2O)nn1	–	73	> 2000	130
CS[C@@H]1O[C@H](CO)[C@H](O)[C@H](n2cc(-c3ccccc3)nn2)[C@H]1O	150	1300	> 5000	1700
C=CCNC(=O)c1cn([C@H]2[C@@H](O)[C@@H](CO)O[C@@H](S[C@@H]3O[C@H](CO)[C@H](O)[C@H](n4cc(C(=O)NCC=C)nn4)[C@H]3O)[C@@H]2O)nn1	0.065	0.74	66	3.4
CNC(=O)c1nnn([C@H]2[C@@H](O)[C@@H](CO)O[C@@H](SC)[C@@H]2O)c1C(=O)NC	> 5000	> 5000	–	> 5000
CNC(=O)c1cn([C@H]2[C@@H](O)[C@@H](CO)O[C@@H](S[C@@H]3O[C@H](CO)[C@H](O)[C@H](n4cc(C(=O)NC)nn4)[C@H]3O)[C@@H]2O)nn1	0.12	0.91	81	8
CCCCNC(=O)c1cn([C@H]2[C@@H](O)[C@@H](CO)O[C@@H](SC)[C@@H]2O)nn1	150	640	> 5000	1100
CO[C@@H]1O[C@H](CO)[C@@H](O[C@@H]2O[C@H](CO)[C@H](O)[C@H](NC(=O)c3ccc4ccccc4c3)[C@H]2O)[C@H](O)[C@H]1NC(C)=O	0.48	> 100	> 100	> 100
CS[C@@H]1O[C@H](CO)[C@H](O)[C@H](n2cc(S(=O)(=O)c3ccc(C)cc3)nn2)[C@H]1O	130	330	–	2000

SMILES	Kd [1] [µM]	Kd [2] [µM]	Kd [3] [µM]	Kd [4] [µM]
CS[C@@H]1O[C@H](CO)[C@H](O)[C@H](n2cc(-c3cccnc3)nn2)[C@H]1O	1900	1600	670	–
O=C(NCc1ccccc1)c1cn([C@H]2[C@@H](O)[C@@H](CO)O[C@@H](S[C@@H]3O[C@H](CO)[C@H](O)[C@H](n4cc(C(=O)NCc5ccccc5)nn4)[C@H]3O)[C@@H]2O)nn1	0.39	0.53	47	8.3
O=C(NCCc1ccccc1)c1cn([C@H]2[C@@H](O)[C@@H](CO)O[C@@H](S[C@@H]3O[C@H](CO)[C@H](O)[C@H](n4cc(C(=O)NCCc5ccccc5)nn4)[C@H]3O)[C@@H]2O)nn1	0.15	1.1	20	2
CS[C@@H]1O[C@H](CO)[C@H](O)[C@H](n2cc(C(=O)NCCN3CCOCC3)nn2)[C@H]1O	520	470	> 5000	> 5000
CO[C@@H]1O[C@H](CO)[C@H](O)[C@H](O)[C@H]1O	–	3300	–	4800
CS[C@@H]1O[C@H](CO)[C@H](O)[C@H](n2nncc2S(=O)(=O)c2ccc(C)cc2)[C@H]1O	> 5000	1600	–	–
CC(O)CNC(=O)c1cn([C@H]2[C@@H](O)[C@@H](CO)O[C@@H](S[C@@H]3O[C@H](CO)[C@H](O)[C@H](n4cc(C(=O)NCC(C)O)nn4)[C@H]3O)[C@@H]2O)nn1 (some centres undefined)	0.12	2.1	58	5
CCCCNC(=O)c1cn([C@H]2[C@@H](O)[C@@H](CO)O[C@@H](S[C@@H]3O[C@H](CO)[C@H](O)[C@H](n4cc(C(=O)NCCCC)nn4)[C@H]3O)[C@@H]2O)nn1	0.029	1.1	58	5.4
CS[C@@H]1O[C@H](CO)[C@H](O)[C@H](n2ccnn2)[C@H]1O	> 5000	> 5000	> 5000	2400
CO[C@@H]1O[C@H](CO)[C@@H](O[C@@H]2O[C@H](CO)[C@H](O)[C@H](n3cc(C(=O)Nc4cccc5ccccc45)nn3)[C@H]2O)[C@H](O)[C@H]1NC(C)=O	0.66	13	> 2000	83
CO[C@@H]1O[C@H](CO)[C@@H](O[C@@H]2O[C@H](CO)[C@H](O)[C@H](O)[C@H]2O)[C@H](O)[C@H]1NC(C)=O	59	490	1000	5500
COC(=O)c1cn([C@H]2[C@@H](O)[C@@H](CO)O[C@@H](SC)[C@@H]2O)nn1	1300	430	> 5000	> 5000
COc1cccc(-c2cn([C@H]3[C@@H](O)[C@@H](CO)O[C@@H](SC)[C@@H]3O)nn2)c1	130	2100	> 5000	2800
CNC(=O)c1cn([C@H]2[C@@H](O)[C@@H](CO)O[C@@H](SC)[C@@H]2O)nn1	–	1100	> 5000	–
CS[C@@H]1O[C@H](CO)[C@H](O)[C@H](n2cc(C(=O)NCc3ccccc3)nn2)[C@H]1O	–	540	> 5000	2100
COc1cc(OC)cc(C(=O)N[C@@H]2[C@@H](O)[C@@H](S[C@@H]3O[C@H](CO)[C@H](O)[C@H](NC(=O)c4cc(OC)cc(OC)c4)[C@H]3O)O[C@H](CO)[C@@H]2O)c1	0.05	1.8	100	2.8
CO[C@@H]1O[C@H](CO)[C@@H](O[C@@H]2O[C@H](CO)[C@H](O)[C@H](n3cc(C(=O)NCc4ccccc4)nn3)[C@H]2O)[C@H](O)[C@H]1NC(C)=O	1.5	12	> 2000	74
